What was measured:
NCI-H292 [1] = test: Cytotoxicity against human NCI-H292 cells assessed as inhibition of cell viability at 25 ug/ml after 72 hrs by MTT assay relative to control; format: functional; settings: NCI-H292, 72 h
How it was run: (§1)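 Single-concentration MTT screen at 25 µg/mL for 72 h. Seeding was 3 x 10^5 cells/mL (HL-60, K562) or 1 x 10^5 cells/mL (adherent), with 24 h preincubation. MTT was added for the final 3 h, formazan dissolved in DMSO and absorbance read at 560 nm. Results are given as percent inhibition ± SD.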

HEp-2 [2] = test: Cytotoxicity against human Hep2 cells assessed as inhibition of cell viability at 25 ug/ml after 72 hrs by MTT assay relative to control; format: functional; settings: HEp-2, 72 h; how it was run: as §1
HT-29 [3] = test: Cytotoxicity against human HT-29 cells assessed as inhibition of cell viability at 25 ug/ml after 72 hrs by MTT assay relative to control; format: functional; settings: HT-29, 72 h; how it was run: as §1
HL-60 [4] = test: Cytotoxicity against human HL60 cells assessed as inhibition of cell viability at 25 ug/ml after 72 hrs by MTT assay relative to control; format: functional; settings: HL-60, 72 h; how it was run: as §1
K562 [5] = test: Cytotoxicity against human K562 cells assessed as inhibition of cell viability at 25 ug/ml after 72 hrs by MTT assay relative to control; format: functional; settings: K562, 72 h; how it was run: as §1
NCI-H292 [6] = test: Cytotoxicity against human NCI-H292 cells assessed as inhibition of cell viability after 72 hrs by MTT assay; format: functional, cell-based; settings: NCI-H292, 72 h
How it was run: (§2)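 MTT assay. Leukaemic lines were seeded at 3 x 10^5 cells/mL and adherent lines at 1 x 10^5 cells/mL, then preincubated 24 h. Compounds were added at 0.098–25.0 µg/mL for 72 h, with MTT for the last 3 h. Formazan was dissolved in DMSO and read at 560 nm. IC50 came from regression; triplicate, two independent experiments.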

HEp-2 [7] = test: Cytotoxicity against human Hep2 cells assessed as inhibition of cell viability after 72 hrs by MTT assay; format: functional, cell-based; settings: HEp-2, 72 h; how it was run: as §2
HT-29 [8] = test: Cytotoxicity against human HT-29 cells assessed as inhibition of cell viability after 72 hrs by MTT assay; format: functional, cell-based; settings: HT-29, 72 h; how it was run: as §2
HL-60 [9] = test: Cytotoxicity against human HL60 cells assessed as inhibition of cell viability after 72 hrs by MTT assay; format: functional, cell-based; settings: HL-60, 72 h; how it was run: as §2
K562 [10] = test: Cytotoxicity against human K562 cells assessed as inhibition of cell viability after 72 hrs by MTT assay; format: functional, cell-based; settings: K562, 72 h; how it was run: as §2
K562 [11] = test: Cytotoxicity against human K562 cells assessed as inhibition of cell viability after 24 hrs by MTT assay; format: functional, cell-based; settings: K562, 24 h
How it was run: (§3)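 K562 cells (3 x 10^5 cells/mL, RPMI-1640 with 10% FBS) were treated with serial dilutions for 24 or 48 h. Viability was read by MTT (absorbance at 560 nm after DMSO solubilisation), and IC50 was obtained by regression.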

K562 [12] = test: Cytotoxicity against human K562 cells assessed as inhibition of cell viability after 48 hrs by MTT assay; format: functional, cell-based; settings: K562, 48 h; how it was run: as §3
K562 [13] = test: Cytotoxicity against human K562 cells assessed as inhibition of cell viability by MTT assay; format: functional, cell-based; settings: TDE = time-dependent effect
Erythrocyte = test: Hemolytic activity in human erythrocytes after 1 hr by spectrophotometric method; format: ADME, cell-based
How it was run: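 Human erythrocytes as a 2% suspension in 0.85% NaCl with 10 mM CaCl2 were exposed to 0.78–250 µg/mL for 1 h at room temperature. After centrifugation, released haemoglobin in the supernatant was read at 540 nm. Triton X-100 (1%) served as positive control; EC50 is the concentration giving 50% haemolysis.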

PBMC = test: Cytotoxicity against human PBMC cells assessed as inhibition of cell viability after 72 hrs by alamar blue assay; format: cell-based
How it was run: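 PBMC from healthy donors were grown in RPMI-1640 with 20% FBS and 2% phytohaemagglutinin, then plated at 10^6 cells/mL. After 24 h, compounds (0.048–25 µg/mL, in DMSO) were added for 72 h. Resazurin was added for the final 24 h and absorbance read at 570 and 595 nm as percent of control.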

[14] = Selectivity index, ratio of IC50 for human PBMC to IC50 for human K562 cells; format: toxicity; settings: human PBMC and human K562 cells, read-out: Ratio IC50
How it was run: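 Ratio of IC50 in PBMC (Alamar blue, 72 h) to IC50 in K562 cells (MTT, 72 h), calculated as SI = IC50(PBMC)/IC50(K562).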

K562 [15] = test: Induction of mitochondrial membrane potential depolarization in human K562 cells at 17 uM after 48 hrs by Rho-123 staining based flow cytometry (reference value: 12.24 +/- 0.61%); format: functional
K562 [16] = test: Induction of mitochondrial membrane potential depolarization in human K562 cells at 34 uM after 48 hrs by Rho-123 staining based flow cytometry (reference value: 12.24 +/- 0.61%); format: functional
K562 [17] = test: Cell cycle arrest in human K562 cells assessed as accumulation at G1-phase at 17 uM after 48 hrs by flow cytometry (reference value: 45.54 +/- 1.34%); format: functional
How it was run: (§4)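 K562 cells seeded at 3 x 10^5 cells/mL in RPMI-1640 and exposed 48 h at 37 °C, 5% CO2. Cells were stained with propidium iodide (Guava cell cycle kit) and 5,000 events acquired by flow cytometry. Vehicle control was 0.1% DMSO. Two independent experiments, each in triplicate.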

K562 [18] = test: Cell cycle arrest in human K562 cells assessed as accumulation at S-phase at 17 uM after 48 hrs by flow cytometry (reference value: 17.39 +/- 0.84%); format: functional; how it was run: as §4
K562 [19] = test: Cell cycle arrest in human K562 cells assessed as accumulation at G2/M-phase at 17 uM after 48 hrs by flow cytometry (reference value: 35.97 +/- 1.94%); format: functional; how it was run: as §4
K562 [20] = test: Cell cycle arrest in human K562 cells assessed as accumulation at G1-phase at 34 uM after 48 hrs by flow cytometry (reference value: 45.54 +/- 1.34%); format: functional; how it was run: as §4
K562 [21] = test: Cell cycle arrest in human K562 cells assessed as accumulation at S-phase at 34 uM after 48 hrs by flow cytometry (reference value: 17.39 +/- 0.84%); format: functional; how it was run: as §4
K562 [22] = test: Cell cycle arrest in human K562 cells assessed as accumulation at G2/M-phase at 34 uM after 48 hrs by flow cytometry (reference value: 35.97 +/- 1.94%); format: functional; how it was run: as §4
K562 [23] = test: Induction of DNA damage in human K562 cells at 17 uM after 48 hrs by propidium iodide staining based flow cytometry (reference value: 3.62 +/- 0.37%); format: functional
K562 [24] = test: Induction of DNA damage in human K562 cells at 34 uM after 48 hrs by propidium iodide staining based flow cytometry (reference value: 3.62 +/- 0.37%); format: functional

In the case of `FC(F)(F)c1ccc(/C=N/Nc2nc(-c3ccc(Cl)cc3Cl)cs2)cc1`, the inhibition at 25 µg/mL (NCI-H292 [1]) is reported as 96.5%, the inhibition at 25 µg/mL (HEp-2 [2]) is reported as 96.7% and the inhibition at 25 µg/mL (HT-29 [3]) is reported as 79.5%. It also gave an inhibition at 25 µg/mL (HL-60 [4]) of 91.1%, an inhibition at 25 µg/mL (K562 [5]) of 88.9% and an IC50 (NCI-H292 [6]) of 10.4 µM. It also gave an IC50 (HEp-2 [7]) of 7.65 µM, an IC50 (HT-29 [8]) of 11.2 µM and an IC50 (HL-60 [9]) of 17.8 µM. It also gave an IC50 (K562 [10]) of 5.48 µM, an IC50 (K562 [11]) greater than 60.1 µM and an IC50 (K562 [12]) of 17.8 µM. The Activity (K562 [13]) was “Tde”, the EC50 (Erythrocyte) was greater than 250 mg/L and the IC50 (PBMC) was 43 µM. The selectivity ratio [14] was 7.85, the Activity (K562 [15]) was 25.05% and the Activity (K562 [16]) was 37.12%. The Activity (K562 [17]) was 85.25%, the Activity (K562 [18]) was 7.23% and the Activity (K562 [19]) was 7.51%. It also gave an Activity (K562 [20]) of 82.74%, an Activity (K562 [21]) of 6.72% and an Activity (K562 [22]) of 11.47%. It also gave an Activity (K562 [23]) of 19.74% and an Activity (K562 [24]) of 22.43%.
